Experiments:
Saccharomyces cerevisiae [1] = assay: Growth inhibition of Yeast expressing rad52 mutant by yeast bioassay; type: functional
How it was run: (§1)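 Agar diffusion assay: 100 µL wells cut in an agar layer overlaid with the repair-deficient yeast strain (∆rad52, or ∆rad52∆top1). IC12 in µg/mL is the concentration giving a 12 mm inhibition zone around the well.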

Vero = assay: Cytotoxicity against african green monkey Vero cells; type: cell-based; settings: Chlorocebus sabaeus
Saccharomyces cerevisiae [2] = assay: Growth inhibition of Yeast expressing rad52.top1 mutant by yeast bioassay; type: functional; how it was run: as §1
[3] = Cytotoxicity against rat H4IIE cells by XTT assay; type: functional, cell-based
How it was run: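 H4IIE rat hepatoma cells in culture; growth read out with the XTT protocol. IC50 in µM is the concentration giving 50% growth inhibition. Active compounds were run in two separate assays, and both values are reported.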

Structure (SMILES)	IC12 (Saccharomyces cerevisiae [1]) [µg/mL]	IC50 (Vero) [µM]	IC12 (Saccharomyces cerevisiae [2]) [µg/mL]	IC50 [3] [µM]
CC(O)c1cc2c(o1)C(=O)c1ccccc1C2=O (configuration not stated)	14	15.3	–	–
CC(CO)(CO)NCc1cc2c(o1)C(=O)c1ccccc1C2=O	> 500	–	240	2
O=Cc1cc2c(o1)C(=O)c1ccccc1C2=O	160	–	44	2
O=C1c2ccccc2C(=O)c2oc(CNC(CO)(CO)CO)cc21	> 500	–	> 250	> 20
O=C1c2ccccc2C(=O)c2oc(CNCC(O)CO)cc21 (configuration not stated)	> 500	–	220	2
CC(C)(CO)NCc1cc2c(o1)C(=O)c1ccccc1C2=O	> 500	–	210	4
COc1cc(OC)c2c(c1)C(=O)c1occc1C2=O	> 8000	–	125	5
COc1ccc2cn(C(C)(CO)CO)c3c2c1C(=O)c1ccoc1-3	> 500	–	> 500	> 20
CCC(CO)(CO)NCc1cc2c(o1)C(=O)c1ccccc1C2=O	> 500	–	> 500	5
COc1cccc2c1C(=O)c1ccoc1C2=O	152	–	44	7
O=C1c2ccccc2C(=O)c2occc21	83	–	17	5
